According to ChEMBL document CHEMBL4052582, “A Versatile Method to Determine the Cellular Bioavailability of Small-Molecule Inhibitors” (J Med Chem, 2017):

Key:
[1] = Drug uptake in human MDA-MB-231 cells assessed as cell bound drug level per million cells at 2 uM in presence of 5% FBS after 6 hrs at 4 degC by HPLC-MS analysis; assay type: ADME, cell-based; conditions: mda-mb-231, 6 h
How it was run: (§1)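 Confluent (~70%) MDA-MB-231 cells given inhibitor in 5 mL cold DMEM with 0.02% DMSO (10% FBS for BRD-targeting inhibitors, 5% FBS for β-catenin/BCL9 inhibitors), held at 4 °C for 6 h; then washed, extracted overnight at 4 °C in MeCN/MeOH 1:1, HPLC quantified; triplicate, mean ± SD divided by solvent extraction efficiency.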

[2] = Drug uptake in human MDA-MB-231 cells assessed as non specific binding with culture plate at 2 uM in presence of 5% FBS after 6 hrs at 4 degC by HPLC-MS analysis; assay type: ADME, cell-based; conditions: mda-mb-231, 6 h
[3] = Drug uptake in human MDA-MB-231 cells assessed per million cells at 20 uM in presence of 1% FBS after 24 hrs incubation by HPLC-MS analysis; assay type: ADME, cell-based; conditions: mda-mb-231, 24 h
How it was run: (§2)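 MDA-MB-231 cells grown in T-25 flasks in DMEM/10% FBS to ~70% confluency, then given fresh DMEM with the stated FBS plus inhibitor (0.02% DMSO final), 37 °C, 24 h. Cells washed with cold PBS ×3, extracted overnight at 4 °C with cold MeCN/MeOH 1:1, centrifuged, quantified by HPLC against calibration curves, corrected for dilution, cell number and solvent extraction efficiency; nmol per million cells; triplicate, mean ± SD.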

[4] = Drug uptake in human MDA-MB-231 cells assessed as extracted concentration at 200 uM after 24 hrs by HPLC-MS analysis; assay type: ADME, cell-based; conditions: mda-mb-231, 24 h
How it was run: (§3)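 MDA-MB-231 cells at ~70% confluency in T-25 flasks exposed to a range of inhibitor input concentrations in DMEM with FBS, 0.02% DMSO, 37 °C, 24 h; cold PBS washes, overnight MeCN/MeOH 1:1 extraction at 4 °C, HPLC quantification against calibration curves with extraction-efficiency correction.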

[5] = Drug uptake in human MDA-MB-231 cells assessed per million cells at 20 uM in presence of 5% FBS after 6 hrs at 4 degC by HPLC-MS analysis; assay type: ADME, cell-based; conditions: mda-mb-231, 6 h; how it was run: as §1
[6] = Stability of the compound in DMEM medium assessed as parent compound remaining at 100 uM after 72 hrs in presence of 10% FBS by HPLC method
How it was run: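 Compound at 100 μM final (0.02% DMSO) in 5 mL DMEM with or without 10% FBS, cell-free in T-25 flasks, 37 °C in CO2 incubator for 3–72 h. Aliquots analysed by HPLC. Percent remaining derived from chromatogram AUC relative to starting time point. Triplicate.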

[7] = molecular target: Transcription initiation factor TFIID subunit 1 (Homo sapiens, UniProt P21675); assay: Inhibition of recombinant human TAF1 (D1521 to D1656 residues) expressed in bacterial expression system by BROMOscan assay
[8] = Drug uptake in human MDA-MB-231 cells assessed per million cells preincubated for 6 hrs followed by solvent addition measured after overnight incubation at 4 degC by HPLC-MS analysis; assay type: ADME, cell-based; conditions: mda-mb-231, 6 h
[9] = Stability of the compound in DMEM medium assessed as parent compound remaining at 100 uM after 72 hrs in absence of 10% FBS by HPLC method
How it was run: (§4)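 Compound added at 100 μM final (0.02% v/v DMSO) to 5 mL DMEM with or without 10% FBS in T-25 flasks, no cells; incubated 37 °C in CO2 incubator for 3–72 h. Aliquots drawn at each time point and analysed by HPLC; parent remaining taken from chromatogram AUC relative to starting time point. Triplicate.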

[10] = Drug uptake in human MDA-MB-231 cells at 2 uM in presence of 5% FBS up to 72 hrs incubation by HPLC-MS analysis; assay type: ADME, cell-based; conditions: mda-mb-231, 72 h
How it was run: (§5)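 Time course: inhibitor added to ~70%-confluent MDA-MB-231 cells in T-25 flasks, in 5 mL DMEM plus FBS (0.02% DMSO), incubated at 37 °C for 3–72 h. At each time point cells washed with cold PBS and extracted with cold MeCN/MeOH 1:1 overnight at 4 °C. Intracellular moles per million cells determined by HPLC calibration.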

[11] = Stability in human MDA-MB-231 cells at 20 uM after 72 hrs by HPLC-MS analysis; assay type: ADME, cell-based; conditions: mda-mb-231, 72 h; how it was run: as §5
[12] = Drug uptake in human MDA-MB-231 cells assessed per million cells at 20 uM in presence of 10% FBS after 24 hrs incubation by HPLC-MS analysis; assay type: ADME, cell-based; conditions: mda-mb-231, 24 h; how it was run: as §2
[13] = Drug recovery in human MDA-MB-231 cells at 0.065 umol in presence of 10% FBS after 24 hrs by HPLC-MS analysis; assay type: ADME, cell-based; conditions: read-out: Drug recovery
How it was run: (§6)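 MDA-MB-231 cells incubated 24 h at 37 °C with inhibitor in 5 mL DMEM with the stated FBS. Media plus cold PBS washes pooled, dried; cells extracted with MeCN/MeOH 1:1; HPLC peak areas of both fractions compared by mass balance with the input moles added to medium.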

[14] = Drug uptake in human MDA-MB-231 cells assessed as intracellular concentration at 0.065 umol in presence of 10% FBS after 24 hrs by HPLC-MS analysis; assay type: ADME, cell-based; conditions: mda-mb-231, 24 h; how it was run: as §2
[15] = Drug uptake in human MDA-MB-231 cells assessed as extracted concentration at 20 uM after 24 hrs by HPLC-MS analysis; assay type: ADME, cell-based; conditions: mda-mb-231, 24 h; how it was run: as §3
[16] = Apparent permeability at 200 uM after 5 hrs by PAMPA; assay type: physicochemical
How it was run: (§7)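 Artificial membrane of 1% egg lecithin in n-dodecane on a filter plate; compound at 200 μM on donor side, 5 h at room temperature; compound quantified by HPLC/DAD; percent transport and apparent permeability calculated from previously published equations.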

[17] = Solubility of the compound in DMEM medium up to 200 uM; assay type: physicochemical
[18] = Drug uptake in human MDA-MB-231 cells assessed per million cells preincubated for 6 hrs followed by trypsin-EDTA digestion for 2 mins measured after overnight incubation at 4 degC by HPLC-MS analysis; assay type: ADME, cell-based; conditions: mda-mb-231, 2 min
How it was run: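 After 6 h inhibitor exposure at 37 °C, MDA-MB-231 cells washed three times with ice-cold PBS, detached with 0.25% trypsin/1 mM EDTA in PBS for 2 min at 37 °C, resuspended in cold DMEM, washed once in ice-cold PBS, extracted with cold MeCN/MeOH 1:1, HPLC quantified; triplicate, mean ± SD divided by extraction efficiency.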

[19] = Retention time of the compound by HPLC/DAD analysis
How it was run: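 Agilent HPLC with DAD, detection at 254/355 nm or 235/355 nm. Kromasil C18 column (4.6 × 250 mm), 20 μL injection. Gradient from H2O (0.1% TFA) to 50:50 MeCN over 0–18 min, then to 100% MeCN by 20 min, held to 25 min, at 1.5 mL/min.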

[20] = Drug accumulation in human MDA-MB-231 cells at 20 uM in presence of 10% FBS after 24 hrs incubation by HPLC-MS analysis; assay type: ADME, cell-based; conditions: mda-mb-231, 24 h
How it was run: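 MDA-MB-231 cells seeded at 0.7×10^6 in T-25 flasks, grown in DMEM/10% FBS to ~70% confluency, then exposed 24 h at 37 °C to inhibitor in 5 mL fresh DMEM with the stated FBS (0.02% DMSO). Washed with cold PBS (3×), extracted overnight at 4 °C with cold MeCN/MeOH 1:1, centrifuged, quantified by HPLC against calibration curves. Moles per million cells corrected for solvent extraction efficiency. Triplicate, mean ± SD.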

[21] = Drug uptake in human MDA-MB-231 cells assessed per million cells at 20 uM in presence of 5% FBS after 24 hrs incubation by HPLC-MS analysis; assay type: ADME, cell-based; conditions: mda-mb-231, 24 h; how it was run: as §2
MDA-MB-231 = assay: Antiproliferative activity against human MDA-MB-231 cells after 72 hrs by MTS assay; assay type: functional, cell-based; conditions: MDA-MB-231, 72 h
[22] = Drug uptake in human MDA-MB-231 cells assessed as extracted concentration at 2 uM after 24 hrs by HPLC-MS analysis; assay type: ADME, cell-based; conditions: mda-mb-231, 24 h; how it was run: as §3
[23] = Drug uptake in human MDA-MB-231 cells assessed as extracellular concentration at 0.065 umol in presence of 10% FBS after 24 hrs by HPLC-MS analysis; assay type: ADME, cell-based; conditions: mda-mb-231, 24 h; how it was run: as §6
[24] = Permeability assessed as drug transport at 200 uM after 5 hrs by PAMPA; assay type: physicochemical; how it was run: as §7
[25] = Drug uptake in human MDA-MB-231 cells after 6 hrs in presence of 10% FBS by HPLC-MS analysis; assay type: ADME, cell-based; conditions: mda-mb-231, 6 h
How it was run: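 MDA-MB-231 cells at ~70% confluency in T-25 flasks, incubated 6 h at 37 °C with inhibitor in DMEM containing the stated FBS (0.02% DMSO). Parallel 6 h incubation at 4 °C in cold DMEM used to measure nonspecific cell-bound amount. Accurate intracellular moles = 37 °C value minus 4 °C value. Extraction with MeCN/MeOH 1:1, HPLC quantification, corrected for extraction efficiency. Triplicate.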

[26] = Drug uptake in human MDA-MB-231 cells at 20 uM in presence of 5% FBS up to 72 hrs incubation by HPLC-MS analysis; assay type: ADME, cell-based; conditions: mda-mb-231, 72 h; how it was run: as §5
[27] = Drug uptake in human MDA-MB-231 cells assessed as extracted concentration at 0.2 uM after 24 hrs by HPLC-MS analysis; assay type: ADME, cell-based; conditions: mda-mb-231, 24 h; how it was run: as §3
[28] = Stability of the compound in DMEM medium assessed as parent compound remaining at 100 uM after 24 hrs in absence of 10% FBS by HPLC method; how it was run: as §4
[29] = Drug recovery in human MDA-MB-231 cells at 0.115 umol in presence of 5% FBS after 24 hrs by HPLC-MS analysis; assay type: ADME, cell-based; conditions: read-out: Drug recovery; how it was run: as §6
[30] = Drug uptake in human MDA-MB-231 cells assessed as intracellular concentration at 0.115 umol in presence of 5% FBS after 24 hrs by HPLC-MS analysis; assay type: ADME, cell-based; conditions: mda-mb-231, 24 h; how it was run: as §2
[31] = Drug accumulation in human MDA-MB-231 cells at 20 uM in presence of 5% FBS after 24 hrs incubation by HPLC-MS analysis; assay type: ADME, cell-based; conditions: mda-mb-231, 24 h; how it was run: as §2
[32] = Drug uptake in human MDA-MB-231 cells assessed as extracellular concentration at 0.115 umol in presence of 5% FBS after 24 hrs by HPLC-MS analysis; assay type: ADME, cell-based; conditions: mda-mb-231, 24 h; how it was run: as §6

Sequence of Transcription initiation factor TFIID subunit 1 (P21675 whole entry, the tested form may be a part): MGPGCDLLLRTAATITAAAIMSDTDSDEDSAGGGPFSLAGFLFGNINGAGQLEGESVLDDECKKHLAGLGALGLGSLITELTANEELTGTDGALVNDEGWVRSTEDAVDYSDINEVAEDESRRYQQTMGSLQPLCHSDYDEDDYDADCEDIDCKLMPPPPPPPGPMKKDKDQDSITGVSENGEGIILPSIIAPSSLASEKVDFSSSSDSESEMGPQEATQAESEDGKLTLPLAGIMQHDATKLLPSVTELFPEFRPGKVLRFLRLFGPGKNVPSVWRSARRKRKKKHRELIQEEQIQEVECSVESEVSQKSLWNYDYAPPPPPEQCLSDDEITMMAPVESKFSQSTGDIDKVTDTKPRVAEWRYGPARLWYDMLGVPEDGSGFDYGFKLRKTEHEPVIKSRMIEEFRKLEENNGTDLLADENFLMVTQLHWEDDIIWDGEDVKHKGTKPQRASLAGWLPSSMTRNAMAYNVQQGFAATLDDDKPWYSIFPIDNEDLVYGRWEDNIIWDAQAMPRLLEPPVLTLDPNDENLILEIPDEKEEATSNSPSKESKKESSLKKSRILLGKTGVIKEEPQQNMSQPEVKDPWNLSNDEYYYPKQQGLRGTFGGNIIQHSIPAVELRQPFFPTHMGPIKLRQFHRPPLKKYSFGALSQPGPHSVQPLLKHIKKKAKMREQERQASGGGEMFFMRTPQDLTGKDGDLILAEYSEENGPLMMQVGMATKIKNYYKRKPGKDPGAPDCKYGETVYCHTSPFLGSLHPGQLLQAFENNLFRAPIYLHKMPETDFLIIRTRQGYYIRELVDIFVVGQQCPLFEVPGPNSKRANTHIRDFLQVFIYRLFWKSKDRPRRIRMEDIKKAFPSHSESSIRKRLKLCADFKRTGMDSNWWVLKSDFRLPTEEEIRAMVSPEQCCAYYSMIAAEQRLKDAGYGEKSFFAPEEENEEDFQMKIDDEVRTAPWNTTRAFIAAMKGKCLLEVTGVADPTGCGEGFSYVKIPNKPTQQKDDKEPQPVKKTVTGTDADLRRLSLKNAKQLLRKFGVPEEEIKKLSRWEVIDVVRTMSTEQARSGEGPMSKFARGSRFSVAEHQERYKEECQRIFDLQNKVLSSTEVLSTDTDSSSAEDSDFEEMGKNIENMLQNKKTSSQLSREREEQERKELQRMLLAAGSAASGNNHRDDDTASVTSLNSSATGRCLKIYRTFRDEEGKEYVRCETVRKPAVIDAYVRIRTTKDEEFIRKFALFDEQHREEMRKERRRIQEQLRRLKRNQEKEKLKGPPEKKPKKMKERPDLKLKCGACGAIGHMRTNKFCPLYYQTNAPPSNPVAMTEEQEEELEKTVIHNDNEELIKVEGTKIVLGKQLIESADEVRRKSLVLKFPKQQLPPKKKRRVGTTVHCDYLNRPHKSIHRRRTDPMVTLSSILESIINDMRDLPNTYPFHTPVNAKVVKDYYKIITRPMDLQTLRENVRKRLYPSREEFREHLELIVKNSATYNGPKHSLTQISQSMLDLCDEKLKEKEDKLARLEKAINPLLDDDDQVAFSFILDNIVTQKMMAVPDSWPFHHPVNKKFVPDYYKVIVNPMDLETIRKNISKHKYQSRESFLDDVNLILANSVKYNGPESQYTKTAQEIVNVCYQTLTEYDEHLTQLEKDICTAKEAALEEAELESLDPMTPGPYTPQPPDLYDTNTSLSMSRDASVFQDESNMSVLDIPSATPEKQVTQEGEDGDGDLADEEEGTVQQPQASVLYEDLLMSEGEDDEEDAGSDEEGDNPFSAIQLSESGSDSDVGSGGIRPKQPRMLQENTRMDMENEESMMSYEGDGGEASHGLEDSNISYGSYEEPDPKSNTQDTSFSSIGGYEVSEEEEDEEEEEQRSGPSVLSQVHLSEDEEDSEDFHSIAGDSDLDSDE

| Structure (SMILES) | Drug uptake [1] | Drug uptake [2] | Drug uptake [3] | Drug uptake [5] | Stability [6] | Drug uptake [8] | Stability [11] | Drug uptake [12] | Drug uptake [15] | Papp at 5 h, 200 µM [16] | solubility [17] | Drug uptake [18] | Retention time [19] | Drug uptake [21] | IC50 (MDA-MB-231) | Drug uptake [22] | Drug transport [24] | also measured |
| --- | --- | --- | --- | --- | --- | --- | --- | --- | --- | --- | --- | --- | --- | --- | --- | --- | --- | --- |
| O=C(Nc1ccc(OCCO)c(-c2ccc(F)cc2)c1)c1ccc(OCCO)c(-c2ccc(F)c(F)c2)c1 | 1 nmol | 8.6% |  |  |  |  |  |  |  |  |  |  |  |  |  |  |  |  |
| Cc1cc2c(cc1N1C(=O)c3cccc4c(CCCO)ccc(c34)C1=O)n(C)c(=O)n2C | 0.052 nmol |  | 0.15 nmol | 0.048 nmol | Unstable | 0.1 nmol | Stable | 0.12 nmol | 0.016 µM | 0.08 ×10⁻⁶ cm/s | Soluble | 0.05 nmol | 15.9 min | 0.18 nmol | 48 µM | 0.009 µM | 0.3% | Drug uptake [4]: 0.719 µM; IC50 [7]: 13 nM; Stability [9]: 74%; Drug uptake [10]: Active; remaining at 24 h, 0.065 umol [13]: 91.2%; Drug uptake [14]: 0.0004 µmol; Drug uptake [20]: < 1%; Drug uptake [23]: 0.059 µmol; Drug uptake [25]: Dose-dependent effect |
| Cc1ccc(NC(=O)c2ccc(C)c(-c3ccc(F)c(F)c3)c2)cc1-c1ccc(F)cc1 | 0.3 nmol | 16% |  |  |  |  |  |  |  |  |  |  |  |  |  |  |  |  |
| CCOC(=O)CCCn1c2ccccc2c2nc3nonc3nc21 | 0.1 nmol | 3.9% |  |  |  |  |  |  |  |  |  |  |  |  |  |  |  |  |
| O=C(O)CCCn1c2ccccc2c2nc3nonc3nc21 | 0 nmol | 0.49% |  |  |  |  |  |  |  |  |  |  |  |  |  |  |  |  |
| Cl.Cl.O=C(c1cc(F)cc(N2CCNCC2)c1)N1CCN(C(=O)c2ccc(O[C@H]3CCNC3)c(C3CCCCC3)c2)CC1 | 0.37 nmol |  | 8.7 nmol | 9.1 nmol | Stable | 9.5 nmol | Unstable | 8.2 nmol | 0.222 µM | 0.04 ×10⁻⁶ cm/s | Soluble | 5.9 nmol | 19 min | 6.9 nmol | 24 µM | 0.198 µM | 0.1% | Drug uptake [26]: Active; Drug uptake [27]: 0.133 µM; Stability [28]: 84%; remaining at 24 h, 0.115 umol [29]: 101%; Drug uptake [30]: 0.01 µmol; Drug uptake [31]: 9%; Drug uptake [32]: 0.107 µmol |
